The sample as a whole holds a higher share of hits than the screen did.
Biofilm kill mix: clotrimazole potentiators killing C. albicans biofilm, primary screen, 4-compound mixtures; C. albicans biofilm persisters + clotrimazole, fluorescence viability; primary screen in compound mixtures of four per well; inhibition, % at 7.6 µM; 0.02% of 120,000 active;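 active means inhibition above 30.3% in the primary screen of four-compound pools, then above 30% when the compound was retested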;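 further: compounds exposed to preformed 24 h biofilms for 48 h; 0% = untreated biofilm control and 100% = clotrimazole plus chlorhexidine kill blank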
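Test system: C. albicans CAF4-2 wild-type biofilms; buffer or medium: RPMI/MOPS medium, pH 7.0; schedule: 24 h biofilm formation, then 48 h compound exposure, 37 °C; detection: Alamar Blue fluorescence; measure: percent inhibition of biofilm viability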
ROMK mod: ROMK potassium channel modulators, primary screen, cell-based, thallium flux, MLSMR library; ATP-sensitive inward rectifier potassium channel 1 (Homo sapiens), P48048; 2% of 130,000 active; Tet-inducible ROMK, thallium flux fluorescence; actives lie on both sides; B-score at 10 µM;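 active means signal ratio slope over the read window, or its plate-corrected B-score, at least 3 SD from the plate mean, either direction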;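 further: B-score of the F/F0 ratio slope over 7 to 12 s after thallium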
Target sequence (P48048 whole entry, looked up): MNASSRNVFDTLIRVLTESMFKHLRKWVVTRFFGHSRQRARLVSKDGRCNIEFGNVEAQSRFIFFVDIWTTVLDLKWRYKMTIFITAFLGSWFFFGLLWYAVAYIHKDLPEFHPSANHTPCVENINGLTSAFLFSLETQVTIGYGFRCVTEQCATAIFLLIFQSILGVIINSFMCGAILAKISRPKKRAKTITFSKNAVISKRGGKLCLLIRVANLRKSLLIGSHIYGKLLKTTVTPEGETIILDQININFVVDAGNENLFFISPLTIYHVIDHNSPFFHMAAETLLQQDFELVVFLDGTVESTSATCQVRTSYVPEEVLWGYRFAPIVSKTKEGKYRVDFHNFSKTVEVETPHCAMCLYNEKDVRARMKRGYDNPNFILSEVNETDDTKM
ROMK hit retest: ROMK channel modulator hit retest, confirmation, cell-based, thallium flux, duplicate, resupplied hits | shares compounds with ROMK mod | fluorescence ratio; hits give low values | normalized thallium flux (F/F0 slope) at 10 µM | 54% of 3,000 active;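 active means Flux at 10 µM at least 3 SD below or above vehicle control mean in one or both replicates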
Active calls of the source: *; ? = inconclusive; . = no result shown.

SMILES	Biofilm kill mix	ROMK mod	ROMK hit retest
Cc1ccc(C(=O)NCC(C)(C)N2CCOCC2)s1	.	0.39	.
CCn1cc(C(=O)N2CCc3ccccc32)c(=O)c2cc(S(=O)(=O)N(C)C3CCCCC3)ccc21	13	-2.8*	0.077
Nc1nc(SCC(=O)N2CCCC2)[nH]c(=O)c1NC(=O)c1cccs1	24	.	.
CC1CCC2C(=O)N(c3ccc(Cc4ccncc4)cc3)C(=O)C2C1 (stereo unspecified)	13	-3.1*	?
Cc1cccc(NC(=O)c2cnn(-c3ccc(F)cc3)c2C2CCNCC2)c1C	19	-2.1	.
CC12C(=O)N(c3cccc(OC(=O)c4ccco4)c3)C(=O)C1C1c3ccccc3C2c2ccccc21 (stereo unspecified)	.	-0.9	.
O=c1cc(N2CCN(Cc3ccccc3)CC2)[nH]c(=O)n1-c1cccc(C(F)(F)F)c1	19	0.59	.
N=c1c2c(-c3ccccc3)c(-c3ccccc3)n(Cc3ccco3)c2ncn1CCCn1ccnc1	8	-5.6*	0.048*
COc1cc(/C(C)=N/N2CCOCC2)cc(OC)c1OC	22	-0.046	.
CCOC(=O)N/N=C/c1cc(C)n(-c2cccc3ccccc23)c1C	14	.	.
COc1ccc2c(/C=N/NS(=O)(=O)c3ccc(C)cc3)c[nH]c2c1	8	.	.
COc1ccc(C2C(C#N)=C(C)NC3=C2C(=O)c2ccccc23)cc1 (stereo unspecified)	.	-0.49	.
CCN(CC)c1ccc(/C=N/NC(=O)c2ccc3nc[nH]c3c2)cc1	12	.	0.076
c1ccc(-c2noc(CN3CCc4sccc4C3)n2)cc1	9	0.054	.
Cc1sc2nc(SCC(=O)N(C)C)[nH]c(=O)c2c1C	.	-0.039	.
O=C(Nc1ccc[n+](CC(=O)c2cccc3ccccc23)c1)c1ccccc1	-1	-2.8*	0.056*
N#CC1=C(N)NC(SCC(=O)c2ccc(Cl)cc2)=C(C#N)C12CCCC2	.	-2.3*	0.066*
COc1ccc(CNC(=O)C/C(C)=N/NC(=O)COc2ccc(C)cc2Br)cc1	2	3.4*	0.074
CN(C)c1ccc2c(c1)OC(N)=C(C#N)C2c1cccc(F)c1 (stereo unspecified)	.	.	0.064*
O=[N+]([O-])c1cc(S(=O)(=O)NC2=NCCCCC2)ccc1NCC1CCCCC1	19	-7.6*	0.059*
N=C1/C(=C\c2coc3ccccc3c2=O)C(=O)N=C2SC=CN12	22	.	0.038*
O=C(O)Cn1cc(C(=O)C(F)(F)F)c2ccccc21	18	0.57	.
CCCOc1ccc(Br)cc1CSC(=N)N	17	.	.
Cc1cc(C)c2cc(CN(CCCN(C)C)C(=S)NCc3ccccc3)c(=O)[nH]c2c1	9	-3.7*	0.054*
O=c1n(S(=O)(=O)c2cccc3cccnc23)c2ccccc2n1S(=O)(=O)c1cccc2cccnc12	.	-1.2	.
SMILES	Biofilm kill mix	ROMK mod	ROMK hit retest
O=C(Nc1ccc(S(=O)(=O)Nc2nccs2)cc1)c1cc(-c2ccccc2Cl)nc2ccccc12	.	4.2*	0.088
CC12CCCCN1CCCc1c2[nH]c2ccccc12 (stereo unspecified)	.	0.17	.
Cn1cnc([N+](=O)[O-])c1NC(C)(C)C	.	0.52	.
O=S(=O)(NC1CCCCC1Sc1ncccn1)c1ccc(Cl)cc1 (stereo unspecified)	-3	0.46	.
Cc1nn(-c2ccccc2)c(C)c1C(=O)NCc1ccc(F)cc1	5	0.18	.
Cc1ccc(C(c2nnnn2C(C)(C)C)N2CCN(C3CCCC3)CC2)cc1 (stereo unspecified)	.	-5*	0.073
CC(C)(C)C1CC=C2C(C#N)=C(N)C(C#N)(C#N)C(c3cccs3)C2C1 (stereo unspecified)	.	-3*	0.055*
Cn1c(NC(=O)C[n+]2cc(-c3ccc(F)cc3)n3c2CCC3)cc(=O)n(C)c1=O	12	-0.28	.
O=C(N/N=C/c1ccccn1)c1[nH]c2ccc([N+](=O)[O-])cc2c1-c1ccccc1	-2	1.6	.
COc1ccc(-c2cc(C(=O)Nc3ccccc3SC)no2)cc1	.	0.36	.
C/C(=N\NS(=O)(=O)c1ccc([N+](=O)[O-])cc1)c1ccc(NC(=O)c2ccco2)cc1	16	0.24	.
C=CCSc1n[nH]c(=O)n1-c1cccc(C(F)(F)F)c1	15	.	.
COc1ccccc1/C=C/C1(C(=O)NC2CCCC2)CC(=O)N1c1ccc(C)cc1 (stereo unspecified)	16	-5*	0.062*
COc1ccc(/C=C/C(=O)Nc2cccc(F)c2)cc1S(=O)(=O)N1CCOCC1	15	-0.86	0.064*
C=CCNC(=O)/C=C/c1cccs1	16	0.28	.
COc1ccc(-n2cc(CNCCc3cnc[nH]3)c(-c3cccc(F)c3)n2)cc1	10	-1.9*	0.061*
O=C(COc1ncnc2ccc(Br)cc12)N1CCOCC1	.	1.1	.
N#Cc1cc(-c2ccccc2)nc(Oc2ccc(Cl)cc2)n1	8	0.29	.
O=C(NC1CCCCCC1)c1c2c(nc3ccccc13)CCN(Cc1ccccc1)C2	16	-4.3*	0.062*
Cc1ccc(-n2nc(C(=O)O)nc2-c2ccccc2)cc1	.	-0.023	.
Cc1ccc(NC(=S)NCC2CCCO2)cc1C (stereo unspecified)	15	-0.4	.
Nc1c(-c2ccccc2)cnn1C1CCS(=O)(=O)C1 (stereo unspecified)	.	-0.55	.
CC(=O)N1CCN(c2nc(N)c(C#N)c(CC#N)c2C#N)CC1	12	.	.
Cc1ccc(N(CC(=O)NCCc2ccc(F)cc2)S(=O)(=O)c2ccc(Cl)c([N+](=O)[O-])c2)c(C)c1	28	.	.
Cc1ccc(NC(=O)/C(C#N)=C(\N)C(Cl)(Cl)Cl)nc1	17	-5.5*	0.035*
SMILES	Biofilm kill mix	ROMK mod	ROMK hit retest
C=C(C)CN(CC)C(=O)CC1C(=O)NCCN1Cc1c(F)cccc1Cl (stereo unspecified)	22	0.092	.
N#CC1=C(N)Oc2cc(N)ccc2C1C1CCCCC1 (stereo unspecified)	.	-0.24	.
COc1ccccc1CNS(=O)(=O)c1ccc(NC(C)=O)cc1	.	0.31	.
COc1cccc(-n2nnc3c(=O)n(Cc4ccccc4F)cnc32)c1	.	0.63	.
CCC(CC)C(=O)Nc1cc(C(=O)OC)ccc1C(=O)OC	10	.	.
O=C(NCCO)c1nc2ccccc2s1	12	0.0038	.
Clc1ccccc1-c1nnc2sc(-c3ccco3)nn12	.	-0.46	.
CCCCN=C(NNc1ccc(Br)cc1)C(=O)OCC	9	.	.
Nc1nc(NCC2CCCO2)nc(Nc2cccc(F)c2)c1[N+](=O)[O-] (stereo unspecified)	1	.	.
COC(=O)c1[nH]c2ccc(Cl)cc2c1NC(=O)C1CC1	.	.	0.077
COc1cccc(C(=O)N(CN2CCCC2=O)c2cc(C)on2)c1	.	1.2	.
Cc1cc(=O)n(C(NC(=O)c2ccccc2)C(=O)c2ccccc2)cn1 (stereo unspecified)	23	.	.
CC(Cl)C(=O)NN=C(c1ccccc1)c1ccccc1 (stereo unspecified)	11	-0.097	.
COc1ccc(OCc2n(CC(=O)OC3CC(C)CCC3C(C)C)c3ccccc3[n+]2C)cc1 (stereo unspecified)	23	-0.46	.
O=c1[nH]c(=O)n(Cc2ccco2)c2c1C(C(F)(F)F)(C(F)(F)F)N=C(CCc1ccccc1)N2	.	.	0.063*

Screening data as filed in PubChem BioAssay.
